Kir21 block: inhibitors of mouse Kir2.1 inward-rectifier potassium channel; P35561; HEK293-Kir2.1, FluxOR thallium flux fluorescence; stronger effect = lower value; B-score at 10 µM; 310,000 compounds, 0.85% hits; AID 1672;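 active means fluorescence ratio B-score at or below minus 3 SD of library scores, with starting-brightness B-score within 2 SD, cut at about -4.2 in these data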;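 further: channel flux triggered by added potassium and thallium sulfate stimulus; B-score of peak minus minimum fluorescence over baseline after thallium stimulus; more negative B-score means stronger Kir2.1 block with less thallium influx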
Target sequence (P35561 whole entry, looked up): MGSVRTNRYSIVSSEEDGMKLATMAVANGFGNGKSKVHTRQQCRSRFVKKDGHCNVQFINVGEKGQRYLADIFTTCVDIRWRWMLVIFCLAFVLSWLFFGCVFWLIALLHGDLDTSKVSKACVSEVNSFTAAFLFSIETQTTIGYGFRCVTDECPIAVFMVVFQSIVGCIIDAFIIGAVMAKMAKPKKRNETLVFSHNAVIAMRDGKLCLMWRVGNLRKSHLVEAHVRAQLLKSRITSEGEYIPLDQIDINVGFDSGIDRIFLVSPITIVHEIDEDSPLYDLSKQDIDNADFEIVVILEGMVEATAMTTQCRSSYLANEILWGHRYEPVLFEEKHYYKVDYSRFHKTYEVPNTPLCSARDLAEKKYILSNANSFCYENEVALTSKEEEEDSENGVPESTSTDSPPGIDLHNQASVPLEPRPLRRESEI
RGS4 pot: potentiators or activators of RGS4; B-score at 10 µM; AID 463111; 310,000 compounds, 0.92% hits; HEK293 M3R/inducible RGS4, carbachol calcium flux Fluo4; stronger effect = lower value;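 active means B-score of the integrated calcium signal more than 4 SD below the library mean, with starting fluorescence not abnormally high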;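 further: negative B-score means reduced calcium response which marks RGS4 activation or potentiation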
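System: HEK293 FlpIn-TREx cells, stable M3R, doxycycline-inducible RGS4. Timing: overnight RGS4 induction, 30 min dye load 37 °C, 20 min compound RT. Also added: carbachol, ECmax concentration. Measured by: Fluo4 fluorescence kinetic imaging of calcium. Evaluation: integrated calcium ratio converted to B score.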
RGS4 inh: human RGS4 inhibition. HEK293 M3R/RGS4 inducible, Fluo-4 calcium flux; stronger effect = higher value; triggered by carbachol at its EC20. B-score at 10 µM. 310,000 compounds, 0.45% hits. AID 463165;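 active means B-score, a plate-corrected calcium signal, over three deviations above library mean, with baseline fluorescence within five deviations of library mean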;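 further: RGS4 expression induced by doxycycline in cells with stable M3 receptor; B-score is computed from the integrated fluorescence ratio over baseline after carbachol; higher B-score means a larger calcium signal and so more RGS4 inhibition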
MrgX1 ag: activates human MrgX1 receptor signaling; AID 588627; Q96LB2; 310,000 compounds, 0.44% hits; B-score at 10 µM; MrgX1-HEK293 cells, Fluo-4 calcium fluorescence, agonist mode; stronger effect = higher value;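 active means calcium response B-score plate-corrected fluorescence ratio at least 3 library SD, with starting fluorescence B-score inside 5 SD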
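Material: HEK293 cells stably expressing human MrgX1 receptor | Quantity: 15,000 cells per well | Times: Cells plated overnight, dye loaded 0.5 h 37 °C, 0.5 h room temperature | Measured by: Kinetic Fluo-4 NW fluorescence of intracellular calcium | Control set: Positive and negative controls per plate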
MrgX1 antagonist: blocks BAM8-22 activation of human MrgX1 receptor. Q96LB2. 310,000 compounds, 1.3% hits. MRGX1-HEK293 calcium flux, Fluo-4, BAM8-22 antagonism; stronger effect = lower value. B-score at 10 µM;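 active means calcium-response B-score plate-corrected more than 3 library SD below zero, starting fluorescence within 5 deviations, no agonist response on first addition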;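 further: peak minus trough fluorescence over baseline after final BAM8-22 challenge near maximal dose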
MrgX1 PAM: allosterically activates human MrgX1 receptor signaling | MrgX1-HEK293, Fluo-4 calcium flux, FDSS; stronger effect = higher value | 310,000 compounds, 0.63% hits | AID 588675 | B-score at 10 µM;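 active means plate-corrected calcium response at least 3 library SD above typical, normal starting fluorescence, not activating the receptor alone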;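 further: compound read alongside a low EC10 to EC30 dose of BAM8-22 agonist; peak minus trough fluorescence over baseline measured at the second addition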
Each line names hits and unclear results; the compound was inactive in the other large screens. The list is not random: actives were taken first. Their share in the collection is about 4.1%.

O=C(O)CCCNc1ccc(S(=O)(=O)Nc2ccccc2C(=O)O)cc1C(=O)O	none (no result: Kir21 block, RGS4 pot, RGS4 inh)
O=C(O)c1cccc(NC(=O)C2C3C=CC(C3)C2C(=O)OCC(F)(F)C(F)F)c1 (centres undefined)	none
CC(C)=CCC/C(C)=C/CCC(C)NCCN1CCNCC1 (centres undefined)	Kir21 block -7.4
Cc1c(NS(=O)(=O)c2cccc(C(=O)NCc3ccc(Cl)cc3)c2)c(=O)n(-c2ccccc2)n1C	MrgX1 antagonist -6
Cc1ccc(-c2nc(CSCC(=O)N3CCCC3)c(C)o2)cc1	none
CC(C)OP(=O)(OC(C)C)C(Nc1ccc([N+](=O)[O-])cc1)c1cccc([N+](=O)[O-])c1 (centres undefined)	none
Nc1cc(N2CCCCC2)c(Cl)cc1[N+](=O)[O-]	none
CC(=O)N1c2c(cc(Br)cc2S(=O)(=O)N2CCN(c3ccccc3F)CC2)CC1C (centres undefined)	MrgX1 antagonist -7.8
Cc1nc2c(c(C)nn2-c2ccccc2)c(C)c1CCC(=O)Nc1ccc(CN2CCCC2)cc1	Kir21 block -9, MrgX1 PAM 12
COc1cc(CN(C)CC2CCCN(CCc3ccc(F)cc3)C2)c(Cl)cc1O (centres undefined)	none
COc1ccc(CNC(=O)Cc2cn(C)c3ccccc23)c(OC)c1	Kir21 block -4.3
O=C1NC(=S)S/C1=C\c1ccc2ccccc2c1	MrgX1 antagonist -4.9
CCCCOC(=O)Cn1c(=O)n(CC(=O)OCCCC)c2ccccc21	Kir21 block -6.07
CSc1nc(NCC(C)C)c2c3c(sc2n1)CN(C)CC3	RGS4 pot -7.36
S=C(NCc1cccnc1)Nc1ccc(Oc2ccccc2)cc1	none
Cc1csc(N/N=C/c2ccccc2F)n1	none
CC(C)(O)CCc1c(-c2ccc(O)cc2O)oc2c3c(cc(O)c2c1=O)OC(C)(C)C=C3	none
Cc1nn(-c2ccc(Cl)nn2)c(=O)c2ccccc12	MrgX1 PAM 13.9
CSC1=C(C#N)C(CC(C)C)C(C(C)=O)=C(C)N1 (centres undefined)	Kir21 block -6.5
CCCCOc1ccccc1C(=O)NNC(=S)NC(=O)c1ccccc1[N+](=O)[O-]	MrgX1 antagonist -5.8
CSC1=C(C#N)C(CC(C)C)C2=C(CCCC2=O)N1 (centres undefined)	none
COc1ccc(OC)c(C2=NOC(C(=O)NCc3cccs3)C2)c1 (centres undefined)	none
CCOc1cc(/C=N/n2cnnc2)ccc1OS(=O)(=O)c1ccc(C)cc1	Kir21 block -5.5
CCCCCCCCCCOC(=O)Cn1c(COc2ccc(OC)cc2)[n+](C)c2ccccc21	Kir21 block -8.59, RGS4 pot -9.1, MrgX1 antagonist -9.13
COc1ccc(/C=C2\SC(=S)N(C(C(=O)O)c3ccccc3)C2=O)c(OC)c1 (centres undefined)	MrgX1 antagonist -5.17
N=c1c(-c2nc3ccccc3[nH]2)cc(C(=O)c2cccs2)nn1-c1ccccc1	RGS4 pot -8.6
CC(C)CC(CO)N1CCN(C(=O)c2ccccc2)CCC1=O (centres undefined)	none
Cn1ncc(Cl)c1C(=O)N/N=C/c1ccccn1	MrgX1 antagonist -9.3
Cc1sc(-c2cccnc2)nc1OC(=O)C1CC1	none
Cc1ccc(N/C(N)=N/c2nc3c(c(=O)[nH]2)CCCC3)c(C)c1	none
CO/N=C/c1ccc(Sc2ccc(C)cc2)c([N+](=O)[O-])c1	none
CC(=O)NN1C(=O)/C(=C\c2ccc(Br)o2)SC1=S	Kir21 block -5
Clc1ccc(C2=CC(c3ccco3)n3ncnc3N2)cc1 (centres undefined)	none
O=C(c1cc(-c2ccncc2)nc2ccc(Br)cc12)N1CCN(c2ccccn2)CC1	none
CCN(CC)CCSc1nc2ccccc2n1Cc1ccccc1	RGS4 pot -9.1
CCN(CC)CC#CCC(O)(c1ccccc1)c1ccc(Br)cc1 (centres undefined)	RGS4 pot -7.8
O=C(Nc1ccccc1C(F)(F)F)N1CCCCCC1	none
Cc1ccc(NC(=O)CSc2nc(=O)cc(N)n2CCc2ccccc2)cc1	none
Cc1ccc(C(=O)NC2CCCCCCC2)c(Cl)c1	none
Cc1onc(-c2c(Cl)cccc2Cl)c1C(=O)ONC(=O)c1ccccc1	Kir21 block -5.24
CCOC(=O)c1sc(=S)n(-c2ccccc2)c1SC	none

Screens deposited in PubChem by Johns Hopkins Ion Channel Center.
